According to the EternaBench riboswitch data:

System: MS2 coat protein
Test: apparent Kd, MS2 coat protein; higher = weaker binding; RNA-MaP array; FMN 200 µM where present
Procedure, shortened: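 Designs were transcribed by stalled E. coli RNA polymerase on Illumina sequencing-chip clusters. They were titrated with SNAP-549-labelled MS2 coat protein from 0.7 or 1.5 nM, doubling to 3 µM, in 100 mM Tris-HCl pH 7.5, 80 mM KCl, 4 mM MgCl2, BSA, DTT, yeast tRNA and Tween-20, without and then with constant ligand. The apparent Kd is the median of filtered per-cluster fits after normalisation of green signal to red-channel RNA signal and control-cluster median Fmax.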

[1] = designed as: OFF switch for flavin mononucleotide, no ligand
[2] = ligand present: flavin mononucleotide, designed as: OFF switch for flavin mononucleotide
[3] = designed as: ON switch for flavin mononucleotide, no ligand
[4] = ligand present: flavin mononucleotide, designed as: ON switch for flavin mononucleotide

Sequence | apparent Kd [1] | apparent Kd [2] | apparent Kd [3] | apparent Kd [4]
GCGGAGUGAGGAUAUCCAAUUUAACGUACCAAUUAGGUACGGGAGAAGGCACAUGAGGAUCACCCAUGUACCGC | 0.0724 µM | 0.0535 µM |  | 
GCGGCUAGUGCAGGAUAUCGGCGCGUGUAGUGCCGAGAAGGGCACAUGAGGAUCACCCAUGUGAUCAAUCACUGCUAAGGCCGC | 0.00526 µM | 0.0054 µM |  | 
GCGGUACAUGAGGAUCACCCAUGUCAGGAUAUCCGCUGUUUGUUAAUAAACAGGCGGUGGAGAAGGGACUUCGC | 0.0349 µM | 0.0367 µM |  | 
GCGGUACAUGAGGAUCACCCAUGUCAGGAUAUCCGCUGUUUGUUAAUAAGCAGGCGGUGGAGAAGGGACUUCGC | 0.032 µM | 0.0331 µM |  | 
GCGUAAGUCACAGGAUAUCCAACAUGAGGAUCACCCAUGUAAAAGUGCCGCAUUAGAAUGCGACUGGAGAAGGGUGAUUCGUCG |  |  | 0.0513 µM | 0.0234 µM
GCGUAAUAGGUGUAGCUAGUCGUGCAAGAAGGGUGGUGAACAUGAGGAUCACCCAUGUGGUCAGUACAGGAUAUUGCUAUACGA |  |  | 0.561 µM | 0.162 µM
GCGUCAGAAUUAAUUGUGACAAGCAGAAGGCUAUAUCUUAUGUUAGACAUGAGGAUCACCCAUGUAGAGGAUAUGCAGUUACAC | 0.00787 µM | 0.0142 µM |  | 
GCGUUACAUGAGGAUCACCCAUGUGAGGAUAUGGUUCGGUACUGUCCUGUCGCGUACUCCAGAAGGCACGUGUC | 0.0313 µM | 0.0347 µM |  | 
GCGUUCUUGUAGAAGGUACAUACAAUAUCUUUUUAACACAUGACACAUGAGGAUCACCCAUGUUGUAAGGAUAUACAUGAACGC |  |  | 0.0068 µM | 0.00691 µM
GCGUUCUUGUAGAAGGUACAUACAAUCUCUUUUUAACACAUGACACAUGAGGAUCACCCAUGUUGUAAGGAUAUACAUGAACGC |  |  | 0.0087 µM | 0.00886 µM
GCGUUGAACGAGAAGGCCAAUACAUGAGGAUCACCCAUGUUUAGAUGUUUUGGAGGAUAUCGUACGUCGUCUCAUGAGCAACGC | 0.00668 µM | 0.00792 µM |  | 
GCGUUGAUGUAGAAGGUACAUGAAUAUAUUUAAUACCUCAAGUAACAUGAGGAUCACCCAUGUAGUAAGGAUAUACAUGAACGC |  |  | 0.0886 µM | 0.0561 µM
GCGUUGUACGAGAAGGCCAAUACAUGAGGAUCACCCAUGUUAAGUUGUUUUGGAGGAUAUCGAUCACAUUCAAUAAUGCAACGC | 0.00671 µM | 0.00577 µM |  | 
GCUACUACAUGAGGAUCACCCAUGUAUCCGUAGCGGGCCGCACAGGAUAUCAACCUCGGAAGAGGUGAGAAGGGUGAUACUCAU |  |  | 0.0232 µM | 0.0381 µM
GCUAGUAUUGCAGGAUAUUGAGAAUAAUUAUUACAAGAAGGGCAUAACAUGAGGAUCACCCAUGUUUUCCUUAAUGAUACUAGC | 0.00533 µM | 0.00559 µM |  | 
GCUGACGAUGUAGGAUAUCUCGACGAUAAGUCGAGAGAAGGACAUGAGGAUCACCCAUGUAAAAUCCCGUCAGCGAGGAAACUC | 0.0164 µM | 0.0231 µM |  | 
GCUGCAUAGGCAGGAUAUGCAAAAGCAGAUGCAAAGCAUUUGUAAAACACAUGAGGAUCACCCAUGUAGAAGGGCCUGUGCAGU | 0.0218 µM | 0.0215 µM |  | 
GCUGCCGAUGCAGGAUAUCAGCACGUGUAGUGCUGAGAAGGGCACAUGAGGAUCACCCAUGUGAUCAAUUAAUAUCCGUGCAGC | 0.00589 µM | 0.00778 µM |  | 
GCUGCGCGAGGAUAUGCGGUUUGUGCUUUGGCCCGUGGCGUACAUGAGGAUCACCCAUGUAGAAGGCGUGUGGG | 0.0215 µM | 0.0217 µM |  | 
GCUGCGUACGCAGGAUAUACAUGAGGAUCACCCAUGUAACUCGAACUCUAAGCGGGUGCGCGCAUGUAGAAGGGCGGGCGAGCC | 0.035 µM | 0.0679 µM |  | 
GCUGGUCAAGGAUAUGCAAUCGUGCUUCGGCACGUAAGAUCACAUGAGGAUCACCCAUGUAGAAGGUGACCAGC | 0.0225 µM | 0.0598 µM |  | 
GCUGUCGCAUGAGGAUAUGGACUGCUUUGCAGUCCAGAAGGCAUGUCAAUAGACAUGAGGAUCACCCAUGUAGUUAAGACAGCA |  |  | 0.704 µM | 0.0424 µM
GCUGUCGCAUGAGGAUAUGGUCAGCUUUGCUGACCAGAAGGCAUGUCAAUAGACAUGAGGAUCACCCAUGUAGUUAAGACAGCA |  |  | 0.717 µM | 0.0492 µM
GCUGUCGCGUGAGGAUAUGGUCGGCUGUGCUGACCAGAAGGCAUGUCAAUAGACAUGAGGAUCACCCAUGUGGUUAGGGCGGCU |  |  | 0.865 µM | 0.127 µM
GCUUGUGAAGGAUAUACUGGCGACAUGCGCUCAACACGCGCACAUGAGGAUCACCCAUGUAGAAGGUCAAACAU | 0.0239 µM | 0.033 µM |  | 
GCUUUAUAGAUCCAUUUUAACAACAUGAGGAUCACCCAUGUGCAGGAUAUCGUUUGUUUUAUAUUCGAGAAGGGCAAAUUCAUC | 0.0379 µM | 0.0931 µM |  | 
GCUUUUAAGGGAGGAUAUUGUUACAUGAGGAUCACCCAUGUGGCGGGAUGAUAUCUUAACAGGAACGAGAAGGCCCAAACGCGA | 0.0357 µM | 0.0654 µM |  | 

Sequence | apparent Kd [1] | apparent Kd [2] | apparent Kd [3] | apparent Kd [4]
GGAAAUCAUGUAGGAUAUGCAUGGCGAAGCUACGCAGAAGGACAUGAGGAUCACCCAUGUUAUAGCGUCCGAGAAAGGAUGCAC | 0.0388 µM | 0.162 µM |  | 
GGAAAUCAUGUAGGAUAUGCAUGGCGAAGCUACGCAGAAGGACAUGAGGAUCACCCAUGUUAUAGCUACCCGUUACGGUGGCAA | 0.131 µM | 0.119 µM |  | 
GGAAAUCAUGUAGGAUAUGCAUGGCGAAGCUACGCAGAAGGACAUGAGGAUCACCCAUGUUCUAGCGUCUGAGUUCAGAUGCAA | 0.0204 µM | 0.0563 µM |  | 
GGAAAUCAUGUAGGAUAUGCAUGGCGACGCUACGCAGAAGGACAUGAGGAUCACCCAUGUUAUAGCGUCCGAGAAAGGAUGCAA | 0.0345 µM | 0.0534 µM |  | 
GGAAGAAUGAUACCUUUUUAUUACAUGAGGAUCACCCAUGUGCAGGAUAUCGAUUAUUAUAGUUUCGAGAAGGGCAAGAAUUGU | 0.0197 µM | 0.0524 µM |  | 
GGACCAUAUCAGGAUAUGACUAGCUUCGGCUAGUCAGAAGGGAUGACAUGAGGAUCACCCAUGUGAUCAGGUCC | 0.0421 µM | 0.0505 µM |  | 
GGACGGAAAGUGAGGAUAUGCUCUACCUCGGUAGAGCAGAAGGCACAUGAGGAUCACCCAUGUGAUAACUGUUC | 0.0191 µM | 0.093 µM |  | 
GGACGUCACAUCUACAUGAGGAUCACCCAUGUCAAAAGACAUGAGGAUAUGCAUCCUAAUUGGAUGCAGAAGGCAUGGACGUCC |  |  | 1.2 µM | 0.0702 µM
GGACGUCACAUUAACAUGAGGAUCACCCAUGUCUAUAGACAUGAGGAUAUGGAUCCUAAUUGGAUCCAGAAGGCAUGGACGUCC |  |  | 0.787 µM | 0.0463 µM
GGACGUCACAUUUACAUGAGGAUCACCCAUGUCUCUUGACAUGAGGAUAUGGAUCCUAAUUGGAUCCAGAAGGCAUGGACGUCC |  |  | 1.13 µM | 0.153 µM
GGAGACCUCACAGGAUAUGCUGGACUUUGUCCAGCAGAAGGGUGGAAACAUGAGGAUCACCCAUGUAUGGUCUCCAAAUUUAAU |  |  | 0.089 µM | 0.00874 µM
GGAGCACACAUUAACAUGAGGAUCACCCAUGUCAAAAGACAUGAGGAUAUGGAUACGAAAAGGAUCCAGAAGGCAUGGUGCUCC |  |  | 0.693 µM | 0.0725 µM
GGAGCACACCUUAACAUGAGGAUCACCCAUGUCAAAAGACAUGAGGAUAUGGAUCCGAAAAGGAUCCAGAAGGCAUGGUGCUCC |  |  | 0.188 µM | 0.0119 µM
GGAGCCGGCACUGAGGAUAUUCAUAUUAAAACAUGAGGAUCACCCAUGUAGGCCAGAAGGCCUUGGGAGAAGGCAGGUCGGCUCG |  |  | 0.423 µM | 0.0279 µM
GGAGCUCCUGACAUGAGGAUCACCCAUGUUCAAUUAUUAAAUCAGGAUAUCGUCUCGAAACGAGACGAGAAGGGAUAUGCUCCU |  |  | 0.00589 µM | 0.0062 µM
GGAGCUCUCAUUAACAUGAGGAUCACCCAUGUCAAAAGACAUGAGGAUAUGGAUCCUAAUUGGAUCCAGAAGGCAUGGAGCUCC |  |  | 1.07 µM | 0.0543 µM
GGAGGACAUGAGGAUCACCCAUGUGGAUGGGCGCUAGGAUAUGCGUGCGGGAAGAGUGGAGCAGAAGGAGUGGGUU |  |  | 0.0483 µM | 0.0422 µM
GGAUAGGACACAGGAUAUACGUGCUAGAGAUACUAGCAAAAUUUCCUCACAUGAGGAUCACCCAUGUAGAAGGCUGUCCUAUCG | 0.00615 µM | 0.00595 µM |  | 
GGAUAGGACAGAGGAUAUACGGCUAGGAGAUACUAGCCACUAUUCCUCACAUGAGGAUCACCCAUGUAGAAGGCUGUCCUAUCG | 0.0169 µM | 0.109 µM |  | 
GGAUAGGACAGAGGAUAUACGUGAUAGAGAUACUAGCAAAAUUUCCUCACAUGAGGAUCACCCAUGUAGAAGGCUGUCCUAUCG | 0.31 µM | 0.115 µM |  | 
GGAUAGGACAGAGGAUAUACGUGCUAGAGAUACUAGCAAAAUUGCCUCACAUGAGGAUCACCCAUGUAGAAGGCUGUCCUAUCG | 0.00772 µM | 0.134 µM |  | 
GGAUAGGACAGAGGAUAUACGUGCUAGAGAUACUAGCAAAAUUUCCUCACAUGAGGAUCACCCAUGUAGAAGGCUGUCCGAUCG | 0.0146 µM | 0.323 µM |  | 
GGAUAGGACAGAGGAUAUACGUGCUAGAGAUACUAGCAAAAUUUCCUCACAUGAGGAUCACCCAUGUAGAAGGGUGUCCUAUCG | 0.0129 µM | 0.0127 µM |  | 
GGAUAGGACAGAGGAUAUACGUGCUAGAGAUACUAGCAAAGUUUCCUCACAUGAGGAUCACCCAUGUAGAAGGCUGUCCUAUCG | 0.0218 µM | 0.505 µM |  | 
GGAUAGGACAGAGGAUAUACGUGCUGGAGAUACUAGCAAAAUUUCCUCACAUGAGGAUCACCCAUGUAGAAGGCUGUCCUAUCG | 0.0326 µM | 0.478 µM |  | 
GGAUAGGACAGAGGAUAUACGUGGUAGAGAUACUAGCAAAAUUUCCUCACAUGAGGAUCACCCAUGUAGAAGGCUGUCCUAUCG | 0.532 µM | 0.0191 µM |  | 
GGAUAGGACAGAGGAUAUACGUGUUAGAGAUACUAGCAAAAUUUCCUCACAUGAGGAUCACCCAUGUAGAAGGCUGUCCUAUCG | 0.0231 µM | 0.413 µM |  | 
